Laboratory results as given in the EternaBench riboswitch data.

Test system: MS2 coat protein
Assay: apparent Kd, MS2 coat protein; higher = weaker binding; RNA-MaP array
Summary of the method: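 On an Illumina sequencing chip, sequenced DNA templates served for transcription of the designed RNAs, which were then bound at room temperature by fluorescently labeled MS2 coat protein at 1.5 nM to 3 μM, with or without input ligand. Apparent Kd is the median of the fits to each cluster's binding curve. Only designs measured on at least 10 clusters were kept.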

[1] = designed as: ON switch for flavin mononucleotide, no ligand
[2] = ligand present: flavin mononucleotide, designed as: ON switch for flavin mononucleotide
[3] = designed as: OFF switch for flavin mononucleotide, no ligand
[4] = ligand present: flavin mononucleotide, designed as: OFF switch for flavin mononucleotide
[5] = designed as: ON switch for tryptophan, no ligand
[6] = ligand present: tryptophan, designed as: ON switch for tryptophan

| Sequence | apparent Kd [1] [nM] | apparent Kd [2] [nM] | apparent Kd [3] [nM] | apparent Kd [4] [nM] | other results |
| --- | --- | --- | --- | --- | --- |
| UGGCCAGAACCUUUUGUGGCCACAUGAGGAUCACCCAUGUGCGAGGAUAUCCCAUCCGGUCCGGCGGAGAAGGCGCGUAUCGGC | 34.4 | 30.1 | – | – | – |
| GGGUUACACACAUGAGGAUCACCCAUGUUUGCGUGGGCGGGCAGAAGGAGAACCGGAUUACACUUCUAGGAUAUGCAGAUGAUC | 23.6 | 28.2 | – | – | – |
| GAUGCACAUGAGGAUCACCCAUGUCCUGAUACCAGAACGCGACUUUUCCCUUGGCAGCAGAAUUCACUUUUUUACAUUCAUACUG | – | – | – | – | apparent Kd (designed as: ON switch for theophylline, no ligand): 22.1 nM; apparent Kd (ligand present: theophylline, designed as: ON switch for theophylline): 22.9 nM |
| AAAACAUGAGGAUCACCCAUGUUGAUCAAACACCAGACCAAGAGAAGGAUCAGCACCGAGUGAUGAAAGGAUAUCUAUUAACGG | 39.2 | 23.8 | – | – | – |
| UAGCAGUUCACAGGAUAUAGUUUGCGAUAAGUUUAUUUAUGAGAGACAUGAGGAUCACCCAUGUACUAGAAGGGUGAGAAAUAA | 461 | 130 | – | – | – |
| GAACAAUGCCUAGGAUAUCUUACGAUUGAAAACAGAGAAGGAGGGACCGAACAUGAGGAUCACCCAUGUAGAUGUGGGACGUGG | – | – | 77.2 | 84.5 | – |
| GUGAACGUCAAAGGAUAUGUCGGAACUGCUAGAACAGAAGGUUGGGAAUCGGAUUGGUUGCACAUGAGGAUCACCCAUGUUGAG | 443 | 264 | – | – | – |
| UGACACAUGAGGAUCACCCAUGUCGCGAAACGAGGACCGGUACGGCCGCCACUCGCACAAACUCCUCUCCAGCACCAGCUUUUAG | – | – | – | – | apparent Kd [5]: 19.4 nM; apparent Kd [6]: 15.5 nM |
| GGACGCCAUAUAGAGGAUAUUAAUGUCGACACAUGAGGAUCACCCAUGUCCCACUCGGGCGAACAUAAGAAGGCUAAUCAGACGUA | 14.5 | 10.5 | – | – | – |
| GCUGAUAUCAAGAAGGCGAUCAGGGAAUAAGAGACAUGAGGAUCACCCAUGUACGCCAUUUGUAUCGAGGAUAUUGAAAAUAGG | 24.4 | 7.42 | – | – | – |
| AUAGUGUAAGGAUAUGUAGAGAGCUAGAAAAUACAAACAAUACAGAAGGUACAUGAGGAUCACCCAUGUGAUUG | – | – | 14.4 | 26.3 | – |
| CGCCCGUACUCAGGAUAUCGAAGUACGAGCCAAAUUAUGUCGGACAUGAGGAUCACCCAUGUGGGCGAGAAGGGAGAACGUGCG | – | – | 29.4 | 16.4 | – |
| UCCGCGGAGACGGCCGCCACUGAGUGAGAAGUCGUGCUCUAACUACAUGAGGAUCACCCAUGUCCCAGGACCGGGUCGAAGUGUU | – | – | – | – | apparent Kd [5]: 214 nM; apparent Kd [6]: 103 nM |
| UCCGGCGUUGACUAGGAUAUACGGAGGGUAACAUGAGGAUCACCCAUGUAAAGAACUAAAACAGCGUAGAAGGAGUCCAAAGCGAC | 28 | 19.1 | – | – | – |
| ACGCGUUCACAGAAGGCCUACAAAAUUACAUUAGGAGGAUAUGUUACAUGAGGAUCACCCAUGUCAUGGCUGUGUCUCGGUAUC | – | – | 30.8 | 41.4 | – |
| CGGGUAACCGAGAAGGACUUAAGACUACGUUAAGUAGGAUAUCGAUUUGUUACAUGAGGAUCACCCAUGUCUGGUCUUGACCGC | – | – | 8.66 | 9.67 | – |
| AUAUAAUCAGGAUAUACAUGUUUCUUUAACACCGAGGCCGUACAUGAGGAUCACCCAUGUAGAAGGGAUUGCGG | – | – | 6.95 | 6.32 | – |
| GUGUGGCGCUCAGGAUAUAGAAGGUCGCUAGUUCUAGAAGGGAGCAACGAGGUACCACAUGAGGAUCACCCAUGUUUGGUUGAC | – | – | 15.4 | 13.3 | – |
| UUAGUGAUACUAGGAUAUAGGUAAGACUCUUAACUAGAAGGAGUAGGGACGAAUACAUGAGGAUCACCCAUGUGAUUCUGGUUG | – | – | 21.6 | 26.3 | – |
| GUUUUGCGAAUAGGAUAUAGUAAUGAUUCAGGAAGCCUGAACAUGAGGAUCACCCAUGUGCCAUCCUAGAAGGAUUCGCACGUG | 359 | 186 | – | – | – |
| AAGGAGGAGCAAGGAUAUCAGUGUAUACGCCACAUGAGGAUCACCCAUGUCCGGAGCGAGAUUCCUGAGAAGGUGCCGCCUAGC | 7.25 | 6.47 | – | – | – |
| GUUCCCUCACAGAAGGAGUGUGUUAGUUGCACAUGAGGAUCACCCAUGUAAUAAACACGUGGCCACUAGGAUAUGUUAAACUGC | 12.9 | 10.8 | – | – | – |
